Source: ChEMBL document CHEMBL4190232, “Isoflavones and Rotenoids from the Leaves of Millettia oblata ssp. teitensis” (J Nat Prod, 2017)
Active and inactive are the calls of the source. The calls are words filed in the database; no cut-off is given here.

Tests used:
MDA-MB-231 = test: Cytotoxicity against human MDA-MB-231 cells assessed as reduction in cell viability after 72 hrs by alamarBlue assay; type: functional, cell-based; conditions: MDA-MB-231, 72 h
Summary of the method: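 MDA-MB-231 cells grown in DMEM with 10% FBS, 2 mM L-glutamine, penicillin/streptomycin, 37 °C, 5% CO2. Seeded at 10⁴ cells/well, preincubated 24 h, then compound or DMSO vehicle (0.1% or 1.0% v/v) for 72 h. Viability by Alamar Blue, absorbance at 570 nm (600 nm reference), as % of vehicle control; six replicates, at least six independent experiments.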

Mus musculus = species on record: Mus musculus; test: Inhibition of cap/HCV-mediated translation in mouse Krebs2 cell free extract expressing FF/HCV/IRES-Ren mRNA reporter transcript assessed as reduction in luciferase production at 20 uM after 60 mins; type: functional
Summary of the method: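 Compound stocks were 10 mM in DMSO, diluted to 200 μM in water, and tested at a final 20 μM in Krebs-2 translation extracts. The extracts were programmed with bicistronic Firefly–HCV IRES–Renilla luciferase mRNA. Reactions ran for 60 min at 30 °C, after which luciferase activities were measured.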

HepG2 = test: Cytotoxicity against human HepG2 cells assessed as reduction in cell viability by MTT assay; type: functional, cell-based
[1] = Cytotoxicity against mouse C26 cells assessed as reduction in cell viability by MTT assay; type: functional, cell-based
[2] = tested on: Lewis lung carcinoma cell line; test: Cytotoxicity against mouse LL/2 cells assessed as reduction in cell viability by MTT assay; type: functional, cell-based
B16 = test: Cytotoxicity against mouse B16 cells assessed as reduction in cell viability by MTT assay; type: functional, cell-based

Row | SMILES | IC50 (MDA-MB-231) [µM] | inhibition (Mus musculus) | further results
1 | CC(C)=CCOc1ccc2c(=O)c(-c3ccc4c(c3)OCO4)coc2c1 | 154 | inactive | 
2 | COc1ccc2c(c1)O[C@@H]1COc3cc(OC)c(OC)cc3[C@]1(O)C2=O |  | inactive | 
3 | COc1ccc(-c2coc3cc(OCC=C(C)C)ccc3c2=O)cc1 | 33.3 | inactive | 
4 | COc1cc2c(cc1OC)-c1c(oc3c4c(ccc3c1=O)OC(C)(C)C=C4)CO2 [DEHYDRODEGUELIN] |  | inactive | IC50 (HepG2): 0.56 to 16 µM; IC50 [1]: 0.56 to 16 µM; IC50 [2]: 0.56 to 16 µM; IC50 (B16): 0.56 to 16 µM
5 | COc1cc2c(cc1-c1coc3cc(O)ccc3c1=O)OCO2 |  | inactive | 
6 | COc1ccc2c(=O)c(-c3cc(OC)c4c(c3OC)OCO4)coc2c1 | 168 | inactive | 
7 | COc1cc2occ(-c3cc4c(cc3OC)OCO4)c(=O)c2cc1OC |  | inactive | 
8 | COc1cc2c(cc1OC)[C@]1(O)C(=O)c3ccc4c(c3O[C@@H]1CO2)C=CC(C)(C)O4 [TEPHROSIN] |  | inactive | IC50 (HepG2): 1.35 to 9.85 µM; IC50 [1]: 1.35 to 9.85 µM; IC50 [2]: 1.35 to 9.85 µM; IC50 (B16): 1.35 to 9.85 µM
9 | COc1ccc2c(c1)O[C@@H]1COc3cc4c(cc3[C@]1(O)C2=O)OCO4 |  | inactive | 
10 | COc1ccc2c(c1)O[C@@H]1COc3cc4c(cc3[C@@]1(O)C2=O)OCO4 |  | inactive | 
11 | COc1ccc2c(c1)O[C@@H]1COc3cc(OC)c(OC)cc3[C@@H]1C2=O |  | inactive | 
12 | COc1ccc2c(c1)O[C@@H]1COc3c(cc(OC)c4c3OCO4)[C@]1(O)C2=O |  | inactive | 
13 | COc1ccc2c(c1)O[C@@H]1COc3cc4c(cc3[C@@H]1C2=O)OCO4 | 93.8 | inactive | 
14 | COc1cc2c(cc1-c1coc3c(CC=C(C)C)c(OC)c(OC)cc3c1=O)OCO2 | > 235 | inactive | 
